Reference: PMC8798964 (Translational Cancer Research, 2021)
Read-outs that look alike come from different tables or passages of the source.

Key:
[1] = test system: PCNSL; settings: cited from earlier work
[2] = Pharmacokinetic study: plasma and brain concentration after a single oral dose; format: in vivo, SD rats; settings: for Kp: male, SD, rat, brain/plasma, po
In short: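 Male SD rats (219.0–260.5 g), fasted overnight until 4 h post-dose, given one oral dose of 10, 15 or 55 mg/kg depending on compound. n=3 per time point (0.25–24 h). Jugular blood in K2EDTA; plasma by spinning at 4 °C. Brains taken after decapitation, homogenised in 3-fold saline. Samples precipitated with acetonitrile plus internal standards, then LC-MS/MS. Brain/plasma ratio calculated at Cmax.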

[3] = test system: SU-DHL-6 cells; assay: Apoptosis assay; format: cell-based
In short: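 SU-DHL-6 cells kept in RPMI 1640 with 10% heat-inactivated FBS and penicillin/streptomycin at 37 °C, 5% CO2. Seeded at 4×10^5/mL and left 24 h, then exposed to one of three concentrations of test compound, or DMSO control, for 24 or 48 h. Stained with Annexin V/7-AAD and read by flow cytometry. Live, early apoptotic and late apoptotic/dead populations counted.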

[4] = Ibrutinib concentration in CSF of a PCNSL patient; format: in vivo; settings: human, po, 560 mg
[5] = phase II, monotherapy 560 mg/day, intent-to-treat analysis

Row | Kp [2] | concentration at 2 h [4] [ng/mL] | Unbound concentration in brain ([2]; SD rats, 15 mg/kg orally, 4 hours after administration) | SMILES | ORR rate ([1]; phase I/II trial, relapsed/refractory PCNSL patients) [%] | Induction of apoptosis ([3]; SU-DHL-6, three concentrations, 24 or 48 hours) | Disease control rate ([1]; phase II, monotherapy 560 mg/day, evaluable patients) [%] | Disease control rate [1, 5] [%] | Stable diseases [1, 5] [%] | Objective response rate (ORR) ([1]; recurrent PCNSL patients, single drug, two clinical trials) | Clinical responses ([1]; refractory and recurrent PCNSL, 10 of 13 patients) [%] | Patients who achieved CR ([1]; refractory and recurrent PCNSL, cohort of 13) | Induction of apoptosis ([3]; SU-DHL-6, 0.5 µM) | Induction of apoptosis ([3]; SU-DHL-6, 5 µM, 24 and 48 hours) | Induction of apoptosis ([3]; SU-DHL-6, 50 µM, 24 and 48 hours) | Pro-apoptosis effect ([3]; SU-DHL-6, 50 µM, after another 24 hours (48 h)) | Induction of apoptosis ([3]; SU-DHL-6, 24 hours, 0.5 µM or higher) | Induction of apoptosis ([3]; SU-DHL-6, lower concentration, after another 24 hours (48 h))
1 | 0.085 |  |  | CC#CC(=O)N1CC[C@@H](n2c(=O)n(-c3ccc(Oc4ccccc4)cc3)c3c(N)ncnc32)C1 [tirabrutinib] | 64 | only induced when cells were treated with high dose tirabrutinib for a relatively longer period of time (50 µM, 48 h) |  |  |  |  |  |  |  |  |  |  |  | 
2 | 0.098 | 0.309 |  | C=CC(=O)N1CCC[C@@H](n2nc(-c3ccc(Oc4ccccc4)cc3)c3c(N)ncnc32)C1 [ibrutinib] |  |  | 70 | 62 | 10 | 50–70% | 77 | five | not observed | subtle | prominent |  |  | 
3 | 0.035 |  | below the limit of detection | C=CC(=O)N1CCC([C@@H]2CCNc3c(C(N)=O)c(-c4ccc(Oc5ccccc5)cc4)nn32)CC1 [zanubrutinib] |  |  |  |  |  |  |  |  |  |  |  | maintained | good ability in inducing cell apoptosis | cells recovered from apoptosis
